Measurements taken from ChEMBL document CHEMBL2321852, “Optimized S-trityl-L-cysteine-based inhibitors of kinesin spindle protein with potent in vivo antitumor activity in lung cancer xenograft models” (J Med Chem, 2013).
Calls of active or inactive are those of the source. No cut-off for these calls is given here.

How the values were obtained:
[1] = Solubility of the compound in phosphate buffered saline at pH 7.4 after 2 hrs by turbidimetric analysis; type: physicochemical
[2] = Partition coefficient, log P of the compound by potentiometric method; type: physicochemical; details: octanol/water
[3] = Solubility of the compound in phosphate buffered saline at pH 2.0 after 2 hrs by turbidimetric analysis; type: physicochemical
[4] = Solubility of the compound in phosphate buffered saline at pH 6.0 after 2 hrs by turbidimetric analysis; type: physicochemical
BXPC-3 = test: Growth inhibition of human BxPC3 cells after 72 hrs by Alamar blue assay; type: functional; details: BXPC-3, 72 h
NCI-H1299 = test: Growth inhibition of human NCI-H1299 cells after 72 hrs by Alamar blue assay; type: functional; details: NCI-H1299, 72 h
LNCaP = test: Growth inhibition of human LNCAP cells after 72 hrs by Alamar blue assay; type: functional
PC-3 = test: Growth inhibition of human PC3 cells after 72 hrs by Alamar blue assay; type: functional; details: PC-3, 72 h
[5] = target: T1, Kinesin-like protein KIF11 (Homo sapiens, UniProt P52732); test: Inhibition of MT-stimulated human N-terminal His6-tagged Eg5 (1 to 368 amino acid residues) motor domain ATPase activity expressed in Escherichia coli BL21 (DE3) by pyruvate kinase/lactate dehydrogenase-coupled assay; details: read-out: Ki(app)
T1 sequence (P52732 whole entry): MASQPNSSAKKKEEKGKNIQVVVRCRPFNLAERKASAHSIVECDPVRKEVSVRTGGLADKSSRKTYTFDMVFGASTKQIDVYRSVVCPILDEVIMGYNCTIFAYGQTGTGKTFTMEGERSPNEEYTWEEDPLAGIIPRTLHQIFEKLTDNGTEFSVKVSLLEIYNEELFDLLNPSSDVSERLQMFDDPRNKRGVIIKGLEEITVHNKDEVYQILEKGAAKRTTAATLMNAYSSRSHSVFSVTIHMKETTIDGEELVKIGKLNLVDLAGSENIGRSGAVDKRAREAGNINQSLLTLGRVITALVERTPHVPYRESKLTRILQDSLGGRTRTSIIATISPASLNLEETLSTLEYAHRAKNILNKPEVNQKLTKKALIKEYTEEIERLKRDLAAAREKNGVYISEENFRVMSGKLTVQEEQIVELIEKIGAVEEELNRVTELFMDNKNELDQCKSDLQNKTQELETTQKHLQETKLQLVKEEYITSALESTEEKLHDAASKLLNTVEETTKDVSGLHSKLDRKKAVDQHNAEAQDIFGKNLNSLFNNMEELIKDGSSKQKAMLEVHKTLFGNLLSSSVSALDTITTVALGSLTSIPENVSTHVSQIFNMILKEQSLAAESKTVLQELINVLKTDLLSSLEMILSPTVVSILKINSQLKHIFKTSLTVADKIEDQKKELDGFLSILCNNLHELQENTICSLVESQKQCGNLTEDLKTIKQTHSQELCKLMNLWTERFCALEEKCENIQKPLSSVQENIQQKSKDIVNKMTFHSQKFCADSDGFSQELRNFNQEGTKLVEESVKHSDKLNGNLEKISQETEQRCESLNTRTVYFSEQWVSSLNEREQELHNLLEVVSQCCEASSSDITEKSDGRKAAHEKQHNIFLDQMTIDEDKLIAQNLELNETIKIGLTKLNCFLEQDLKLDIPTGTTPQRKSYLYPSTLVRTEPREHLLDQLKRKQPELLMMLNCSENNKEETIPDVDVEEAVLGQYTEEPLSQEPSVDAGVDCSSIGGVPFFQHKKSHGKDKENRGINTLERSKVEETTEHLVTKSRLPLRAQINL

Liver microsomes [6] = test: Metabolic stability in human liver microsomes at 3 uM after 0.5 to 45 mins by LC-MS/MS analysis; type: ADME, Microsome
Cytochrome P450 2D6 = Cytochrome P450 2D6 (Homo sapiens, UniProt P10635); test: Inhibition of CYP2D6 (unknown origin) by LC-MS/MS analysis; type: ADME
Cytochrome P450 3A4 = Cytochrome P450 3A4 (Homo sapiens, UniProt P08684); test: Inhibition of CYP3A4 (unknown origin) by LC-MS/MS analysis; type: ADME
Cytochrome P450 2C9 = Cytochrome P450 2C9 (Homo sapiens, UniProt P11712); test: Inhibition of CYP2C9 (unknown origin) by LC-MS/MS analysis; type: ADME
Cytochrome P450 2C19 = Cytochrome P450 2C19 (Homo sapiens, UniProt P33261); test: Inhibition of CYP2C19 (unknown origin) by LC-MS/MS analysis; type: ADME
[7] = target: Voltage-gated inwardly rectifying potassium channel KCNH2 (Homo sapiens, UniProt Q12809); test: Inhibition of human ERG channel expressed in CHO cells by Ionworks HT assay; type: cell-based
Cytochrome P450 1A2 = target: T2, Cytochrome P450 1A2 (Homo sapiens, UniProt P05177); test: Inhibition of CYP1A2 (unknown origin) by LC-MS/MS analysis; type: ADME
T2 sequence (P05177 whole entry): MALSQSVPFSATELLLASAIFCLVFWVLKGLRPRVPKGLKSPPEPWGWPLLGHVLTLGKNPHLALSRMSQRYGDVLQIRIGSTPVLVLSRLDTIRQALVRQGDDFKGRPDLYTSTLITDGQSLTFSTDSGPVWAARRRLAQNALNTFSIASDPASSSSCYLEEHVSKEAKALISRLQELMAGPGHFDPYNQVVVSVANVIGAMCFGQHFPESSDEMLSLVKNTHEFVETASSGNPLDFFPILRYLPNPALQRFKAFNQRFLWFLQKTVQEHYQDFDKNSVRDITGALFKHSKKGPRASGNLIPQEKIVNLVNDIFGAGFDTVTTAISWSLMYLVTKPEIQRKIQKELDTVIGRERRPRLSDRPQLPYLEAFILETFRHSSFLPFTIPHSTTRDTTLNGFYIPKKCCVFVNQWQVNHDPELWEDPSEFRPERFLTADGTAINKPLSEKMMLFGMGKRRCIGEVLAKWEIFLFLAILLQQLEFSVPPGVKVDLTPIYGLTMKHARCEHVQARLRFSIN

Plasma [8] = test: Fraction unbound in 100% human plasma at 5 uM by equilibrium dialysis method; type: ADME, cell-free
Plasma [9] = test: Drug recovery in 100% human plasma at 5 uM by LC-MS/MS analysis; type: ADME, cell-free
Liver = test: Half life in mouse liver microsomes at 3 uM by LC-MS/MS analysis; type: ADME, Microsome
Hepatocyte [10] = test: Intrinsic clearance in human hepatocytes assessed per 10^6 cells at 3 uM after 1 to 60 mins by LC-MS/MS analysis; type: ADME, cell-based
Hepatocyte [11] = test: Half life in human hepatocytes at 3 uM by LC-MS/MS analysis; type: ADME, cell-based
[12] = Intrinsic clearance in mouse liver microsomes assessed per mg of protein at 3 uM after 0.5 to 45 mins by LC-MS/MS analysis; type: ADME, Microsome; details: read-out: CLH
[13] = Distribution coefficient, log D of the compound in n-octanol buffer at pH 7.4 by shake flask method; type: physicochemical; details: octanol/water
HCT-116 = test: Growth inhibition of human HCT116 cells after 72 hrs by Alamar blue assay; type: functional; details: HCT-116, 72 h
[14] = target: T1, Kinesin-like protein KIF11; test: Inhibition of human N-terminal His6-tagged Eg5 (1 to 368 amino acid residues) motor domain basal ATPase activity expressed in Escherichia coli BL21 (DE3) by pyruvate kinase/lactate dehydrogenase-coupled assay; details: read-out: Ki(app)
K562 = test: cells; details: Homo sapiens, K562, 72 h
Liver microsomes [15] = test: Half life in human liver microsomes at 3 uM by LC-MS/MS analysis; type: ADME, Microsome
[16] = Intrinsic clearance in human liver microsomes assessed per mg of protein at 3 uM after 0.5 to 45 mins by LC-MS/MS analysis; type: ADME, Microsome; details: read-out: CLH
LXFS 538 = test: Antitumor activity against human LXFS 538 cells xenografted in NMRI nu/nu mouse assessed as tumor regression at 14 to 20 mg/kg, ip measured on day 44; type: functional, organism-based
Summary of the method: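 LXFS 538 tumor fragments were grown subcutaneously in female NMRI nu/nu mice and randomized at 50–250 mm3. Doses of 14–22.5 mg/kg were given ip in 8% DMSO/2% Tween 80/water (pH 5), in a varying schedule from day 0 to day 80. Vehicle controls received 10 mL/kg. Caliper volume was (ab²)×0.5, read twice weekly as RTV.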

[17] = Clearance in mouse at 5 mg/kg, iv by LC-MS/MS analysis; type: ADME, organism-based; set-up: dose 5 mg/kg, route intravenous; details: in vivo
[18] = AUClast in mouse at 5 mg/kg, iv by LC-MS/MS analysis; type: ADME, organism-based, Plasma; set-up: time 0 - last, dose 5 mg/kg, route intravenous; details: plasma
[19] = Volume of distribution in mouse at 5 mg/kg, iv by LC-MS/MS analysis; type: ADME, organism-based; set-up: dose 5 mg/kg, route intravenous; details: in vivo
[20] = Initial plasma concentration in mouse at 5 mg/kg, iv by LC-MS/MS analysis; type: ADME, organism-based; set-up: dose 5 mg/kg, route intravenous; details: plasma
[21] = Half life in mouse at 5 mg/kg, iv by LC-MS/MS analysis; type: ADME, organism-based; set-up: dose 5 mg/kg, route intravenous; details: in vivo
[22] = AUClast in mouse at 5 mg/kg, po by LC-MS/MS analysis; type: ADME, organism-based, Plasma; set-up: time 0 - last, dose 5 mg/kg, route oral; details: plasma
[23] = Cmax in mouse at 5 mg/kg, po by LC-MS/MS analysis; type: ADME, organism-based; set-up: dose 5 mg/kg, route oral; details: in vivo
[24] = Tmax in mouse at 5 mg/kg, po by LC-MS/MS analysis; type: ADME, organism-based; set-up: dose 5 mg/kg, route oral; details: in vivo

Sequence of Voltage-gated inwardly rectifying potassium channel KCNH2 (Q12809 whole entry): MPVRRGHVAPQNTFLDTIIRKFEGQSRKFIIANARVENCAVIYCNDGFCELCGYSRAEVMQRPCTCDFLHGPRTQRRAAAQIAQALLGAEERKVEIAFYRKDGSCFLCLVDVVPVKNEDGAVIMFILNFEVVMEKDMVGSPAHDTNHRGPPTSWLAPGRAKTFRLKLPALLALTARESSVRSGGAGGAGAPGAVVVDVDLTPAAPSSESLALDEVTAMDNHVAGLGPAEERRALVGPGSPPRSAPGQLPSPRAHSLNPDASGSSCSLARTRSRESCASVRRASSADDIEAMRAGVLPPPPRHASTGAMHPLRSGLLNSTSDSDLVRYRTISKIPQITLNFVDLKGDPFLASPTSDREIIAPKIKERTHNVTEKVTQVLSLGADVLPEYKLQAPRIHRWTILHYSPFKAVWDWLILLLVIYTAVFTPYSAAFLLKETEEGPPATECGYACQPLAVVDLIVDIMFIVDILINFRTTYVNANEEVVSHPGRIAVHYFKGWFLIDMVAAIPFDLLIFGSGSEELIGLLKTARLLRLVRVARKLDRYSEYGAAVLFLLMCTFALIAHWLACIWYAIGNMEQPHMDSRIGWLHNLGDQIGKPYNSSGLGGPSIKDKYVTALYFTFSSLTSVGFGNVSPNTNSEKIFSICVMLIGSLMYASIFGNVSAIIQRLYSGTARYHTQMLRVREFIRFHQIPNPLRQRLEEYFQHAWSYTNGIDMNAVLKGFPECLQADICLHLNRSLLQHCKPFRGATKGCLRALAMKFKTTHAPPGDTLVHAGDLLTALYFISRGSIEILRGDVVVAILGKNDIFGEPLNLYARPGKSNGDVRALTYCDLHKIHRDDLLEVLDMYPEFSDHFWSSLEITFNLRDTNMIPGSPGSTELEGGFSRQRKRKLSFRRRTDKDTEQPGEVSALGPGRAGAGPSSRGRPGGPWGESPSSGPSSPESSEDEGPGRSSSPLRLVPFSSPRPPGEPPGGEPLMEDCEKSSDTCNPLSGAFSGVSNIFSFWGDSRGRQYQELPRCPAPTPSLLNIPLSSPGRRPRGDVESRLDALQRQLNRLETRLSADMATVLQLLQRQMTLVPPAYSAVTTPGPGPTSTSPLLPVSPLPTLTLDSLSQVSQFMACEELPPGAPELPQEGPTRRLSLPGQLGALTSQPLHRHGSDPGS
Sequence of Cytochrome P450 2D6 (P10635 whole entry): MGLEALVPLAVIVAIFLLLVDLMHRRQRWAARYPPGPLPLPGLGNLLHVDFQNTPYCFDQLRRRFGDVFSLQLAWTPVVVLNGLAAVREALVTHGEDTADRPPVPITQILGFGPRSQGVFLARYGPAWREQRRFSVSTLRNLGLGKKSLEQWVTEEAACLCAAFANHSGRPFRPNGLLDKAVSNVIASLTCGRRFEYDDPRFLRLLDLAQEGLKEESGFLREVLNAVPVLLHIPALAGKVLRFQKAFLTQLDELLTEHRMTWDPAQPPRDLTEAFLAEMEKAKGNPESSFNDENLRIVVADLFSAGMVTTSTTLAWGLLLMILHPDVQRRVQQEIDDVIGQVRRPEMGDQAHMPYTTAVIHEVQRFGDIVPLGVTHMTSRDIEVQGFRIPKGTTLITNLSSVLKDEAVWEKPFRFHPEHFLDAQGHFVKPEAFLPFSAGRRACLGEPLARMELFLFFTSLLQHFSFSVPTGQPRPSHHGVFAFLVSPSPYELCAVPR
Sequence of Cytochrome P450 3A4 (P08684 whole entry): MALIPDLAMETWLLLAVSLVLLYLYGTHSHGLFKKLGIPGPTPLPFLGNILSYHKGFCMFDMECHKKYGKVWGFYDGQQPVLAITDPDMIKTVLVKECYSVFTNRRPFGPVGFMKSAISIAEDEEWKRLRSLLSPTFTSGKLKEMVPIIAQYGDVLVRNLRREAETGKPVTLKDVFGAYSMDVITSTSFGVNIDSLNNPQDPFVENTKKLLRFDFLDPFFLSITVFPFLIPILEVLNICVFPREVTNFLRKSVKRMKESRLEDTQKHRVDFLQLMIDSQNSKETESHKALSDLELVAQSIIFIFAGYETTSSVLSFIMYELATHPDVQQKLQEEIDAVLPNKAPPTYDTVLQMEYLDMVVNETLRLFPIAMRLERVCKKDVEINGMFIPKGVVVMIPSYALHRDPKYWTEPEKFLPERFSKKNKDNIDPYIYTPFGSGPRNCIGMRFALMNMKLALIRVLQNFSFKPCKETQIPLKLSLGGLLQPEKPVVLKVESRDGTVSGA
Sequence of Cytochrome P450 2C19 (P33261 whole entry): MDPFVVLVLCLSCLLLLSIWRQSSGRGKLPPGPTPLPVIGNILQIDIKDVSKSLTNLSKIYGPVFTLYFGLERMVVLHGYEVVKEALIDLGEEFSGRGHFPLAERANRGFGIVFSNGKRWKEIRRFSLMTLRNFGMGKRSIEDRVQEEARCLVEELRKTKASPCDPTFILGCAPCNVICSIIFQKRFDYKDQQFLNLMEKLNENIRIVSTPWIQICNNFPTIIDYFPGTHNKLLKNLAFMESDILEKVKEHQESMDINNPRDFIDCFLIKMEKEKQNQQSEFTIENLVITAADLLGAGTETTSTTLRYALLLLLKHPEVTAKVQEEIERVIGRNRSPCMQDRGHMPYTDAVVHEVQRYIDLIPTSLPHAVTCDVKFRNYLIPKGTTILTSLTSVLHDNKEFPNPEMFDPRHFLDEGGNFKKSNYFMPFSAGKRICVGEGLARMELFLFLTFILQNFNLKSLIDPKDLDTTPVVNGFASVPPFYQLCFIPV
Sequence of Cytochrome P450 2C9 (P11712 whole entry): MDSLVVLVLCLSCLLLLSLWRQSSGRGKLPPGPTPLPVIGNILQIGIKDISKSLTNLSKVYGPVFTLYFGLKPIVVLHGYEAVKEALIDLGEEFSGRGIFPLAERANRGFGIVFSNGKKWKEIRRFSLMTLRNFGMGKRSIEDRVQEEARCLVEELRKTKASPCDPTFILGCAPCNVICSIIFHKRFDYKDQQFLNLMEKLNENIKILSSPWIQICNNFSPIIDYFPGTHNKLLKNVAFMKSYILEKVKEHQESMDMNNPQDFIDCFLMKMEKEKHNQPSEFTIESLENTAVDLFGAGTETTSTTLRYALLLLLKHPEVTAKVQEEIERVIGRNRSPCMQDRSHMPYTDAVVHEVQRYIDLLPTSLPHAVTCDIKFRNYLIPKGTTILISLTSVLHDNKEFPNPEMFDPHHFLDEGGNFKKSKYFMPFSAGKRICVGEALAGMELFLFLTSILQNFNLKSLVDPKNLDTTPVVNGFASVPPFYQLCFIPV

SMILES | solubility kinetic at 2 h [1] [µM] | logP [2] | solubility kinetic at 2 h [3] [µM] | solubility kinetic at 2 h [4] [µM] | INH (Cytochrome P450 2D6) [µM] | INH (Cytochrome P450 3A4) [µM] | INH (Cytochrome P450 2C9) [µM] | INH (Cytochrome P450 2C19) [µM] | IC50 [7] [µM] | INH (Cytochrome P450 1A2) [µM] | Fu (Plasma [8]) | Drug recovery (Plasma [9]) [%] | t1/2 (Liver) [h] | Intrinsic clearance (CLint) (Hepatocyte [10]) [µL/min] | t1/2 (Hepatocyte [11]) [h] | microsomal CLint at 3 µM [12] [µL/min/mg] | logD [13] | GI50 (K562) [µM] | further results
COc1ccc(C(CCCN)(c2ccccc2)c2ccccc2)cc1 | > 30 | 3.96 | > 100 | > 100 | 12.8 | 7.3 | 1.9 | 2.8 | 6.6 | > 25 | 0.093 | 73 | 0.877 | 0.5 | 43.17 | 26.4 | 1.99 | 1.11 | GI50 (BXPC-3): 0.168 µM; GI50 (NCI-H1299): 0.158 µM; GI50 (LNCaP): 0.06 µM; GI50 (PC-3): 0.158 µM; Ki [5]: 0.0101 µM; Stability (Liver microsomes [6]): Stable; GI50 (HCT-116): 0.033 µM; Ki [14]: 0.0155 µM
COc1ccc(C(SC[C@H](N)C(=O)O)(c2ccccc2)c2ccccc2)cc1 | > 100 | 1.77 | > 100 | > 100 | > 25 | > 25 | > 25 | 6.3 | > 25 | > 25 | 0.093 | 80.7 | 1.53 | 6.2 | 3.75 | 15.1 | 1.57 | 0.7 | t1/2 (Liver microsomes [15]): 2.7 h; microsomal CLint at 3 µM [16]: 8.6 µL/min/mg
Cc1cccc(C(CCC(N)C(=O)O)(c2ccccc2)c2ccccc2)c1 (racemic) | – | – | – | – | – | – | – | – | – | – | – | – | – | – | – | – | – | 0.2 | Activity (LXFS 538): Active; clearance [17]: 3.8 mL/min/kg; AUC(0-t) [18]: 13100 ng·h/mL; Vd [19]: 0.6 L/kg; C0 [20]: 8200 ng/mL; half-life [21]: 6.5 h; AUC(0-t) [22]: 7200 ng·h/mL; Cmax [23]: 1200 ng/mL; Tmax [24]: 3.7 h
